Data taken from ChEMBL document CHEMBL1255234, “daptomycin activity against Staphylococcus aureus following vancomycin exposure in an in vitro pharmacodynamic model with simulated endocardial vegetations” (Antimicrob Agents Chemother, 2008).
Converted amounts (≈) assume the structure as drawn.

Columns and labels:
Staphylococcus aureus [1] = experiment: Cmax in methicillin-resistant Staphylococcus aureus WB2 at 1 g administered every 12 hrs for 4 days in in vitro pharmacokinetic-pharmacodynamic model with simulated endocardial vegetations; format: ADME, organism-based; parameters: dose 1 g; details: in vivo
How it was run: (§1)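 Duplicate samples taken from the model injection port over 0–192 h and stored at −70°C. Daptomycin assayed by Micrococcus luteus ATCC 9341 disk microbioassay (standards 2.5–150 mg/liter; detection limit 2.5 mg/liter). Vancomycin assayed by fluorescence polarization immunoassay (detection limit 2 mg/liter). Cmax and half-life derived by the trapezoidal method.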

Staphylococcus aureus [2] = experiment: Cmax in methicillin-resistant Staphylococcus aureus 36132 at 1 g administered every 12 hrs for 4 days in in vitro pharmacokinetic-pharmacodynamic model with simulated endocardial vegetations; format: ADME, organism-based; parameters: dose 1 g; details: in vivo; how it was run: as §1
Staphylococcus aureus [3] = experiment: Half life in methicillin-resistant Staphylococcus aureus 675 at 1 g administered every 12 hrs for 4 days in in vitro pharmacokinetic-pharmacodynamic model with simulated endocardial vegetations; format: ADME, organism-based; details: in vivo; how it was run: as §1
Staphylococcus aureus [4] = experiment: Half life in methicillin-resistant Staphylococcus aureus WB2 at 1 g administered every 12 hrs for 4 days in in vitro pharmacokinetic-pharmacodynamic model with simulated endocardial vegetations; format: ADME, organism-based; details: in vivo; how it was run: as §1
Staphylococcus aureus [5] = experiment: Half life in methicillin-susceptible Staphylococcus aureus 616 at 1 g administered every 12 hrs for 4 days in in vitro pharmacokinetic-pharmacodynamic model with simulated endocardial vegetations; format: ADME, organism-based; details: in vivo; how it was run: as §1
Staphylococcus aureus [6] = experiment: Cmax in methicillin-susceptible Staphylococcus aureus 616 at 1 g administered every 12 hrs for 4 days in in vitro pharmacokinetic-pharmacodynamic model with simulated endocardial vegetations; format: ADME, organism-based; parameters: dose 1 g; details: in vivo; how it was run: as §1
Staphylococcus aureus [7] = experiment: Half life in methicillin-resistant Staphylococcus aureus WB1 at 1 g administered every 12 hrs for 4 days in in vitro pharmacokinetic-pharmacodynamic model with simulated endocardial vegetations; format: ADME, organism-based; details: in vivo; how it was run: as §1
Staphylococcus aureus [8] = experiment: Half life in methicillin-resistant Staphylococcus aureus 36132 at 1 g administered every 12 hrs for 4 days in in vitro pharmacokinetic-pharmacodynamic model with simulated endocardial vegetations; format: ADME, organism-based; details: in vivo; how it was run: as §1
Staphylococcus aureus [9] = experiment: Cmax in methicillin-resistant Staphylococcus aureus 675 at 1 g administered every 12 hrs for 4 days in in vitro pharmacokinetic-pharmacodynamic model with simulated endocardial vegetations; format: ADME, organism-based; parameters: dose 1 g; details: in vivo; how it was run: as §1
Staphylococcus aureus [10] = experiment: Cmax in methicillin-resistant Staphylococcus aureus WB1 at 1 g administered every 12 hrs for 4 days in in vitro pharmacokinetic-pharmacodynamic model with simulated endocardial vegetations; format: ADME, organism-based; parameters: dose 1 g; details: in vivo; how it was run: as §1
Staphylococcus aureus [11] = experiment: Half life in methicillin-resistant Staphylococcus aureus 36132 at 6 mg/kg administered daily for 4 days pretreated with 1 g vancomycin administered every 12 hrs for 4 days in in vitro pharmacokinetic-pharmacodynamic model with simulated endocardial vegetations; format: ADME, organism-based; parameters: dose 6 mg/kg; details: in vivo, 96 h; how it was run: as §1
Staphylococcus aureus [12] = experiment: Antimicrobial activity against methicillin-susceptible Staphylococcus aureus at 6 mg/kg administered daily for 4 days after 4 days of growth without antibiotic in in vitro pharmacokinetic-pharmacodynamic model with simulated endocardial vegetations
Staphylococcus aureus [13] = experiment: Antimicrobial activity against methicillin-resistant Staphylococcus aureus WB2
Staphylococcus aureus [14] = experiment: Half life in methicillin-resistant Staphylococcus aureus WB1 at 6 mg/kg administered daily for 4 days pretreated with 1 g vancomycin administered every 12 hrs for 4 days in in vitro pharmacokinetic-pharmacodynamic model with simulated endocardial vegetations; format: ADME, organism-based; parameters: dose 6 mg/kg; details: in vivo, 96 h; how it was run: as §1
Staphylococcus aureus [15] = experiment: Antimicrobial activity against methicillin-resistant Staphylococcus aureus WB1
Staphylococcus aureus [16] = experiment: Cmax in methicillin-resistant Staphylococcus aureus 675 at 6 mg/kg administered daily for 4 days pretreated with 1 g vancomycin administered every 12 hrs for 4 days in in vitro pharmacokinetic-pharmacodynamic model with simulated endocardial vegetations; format: ADME, organism-based; parameters: dose 6 mg/kg; details: in vivo, 96 h; how it was run: as §1
Staphylococcus aureus [17] = experiment: Half life in methicillin-susceptible Staphylococcus aureus 616 at 6 mg/kg administered daily for 4 days pretreated with 1 g vancomycin administered every 12 hrs for 4 days in in vitro pharmacokinetic-pharmacodynamic model with simulated endocardial vegetations; format: ADME, organism-based; parameters: dose 6 mg/kg; details: in vivo, 96 h; how it was run: as §1
Staphylococcus aureus [18] = experiment: Half life in methicillin-susceptible Staphylococcus aureus 616 at 10 mg/kg administered daily for 4 days pretreated with 1 g vancomycin administered every 12 hrs for 4 days in in vitro pharmacokinetic-pharmacodynamic model with simulated endocardial vegetations; format: ADME, organism-based; parameters: dose 10 mg/kg; details: in vivo, 96 h; how it was run: as §1
Staphylococcus aureus [19] = experiment: Antimicrobial activity against methicillin-susceptible Staphylococcus aureus 616 at 6 mg/kg administered daily for 8 days pretreated with 1 g vancomycin administered every 12 hrs for 4 days in in vitro pharmacokinetic-pharmacodynamic model with simulated endocardial vegetations; format: functional
How it was run: (§2)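 S. aureus SEVs (≈10^9 CFU/g inoculum in human cryoprecipitate plus platelets) suspended in a 250-ml one-compartment model at 37°C. Fresh medium pumped to simulate drug half-lives; drug given as boluses over 8 days; duplicate models. Two SEVs removed per model at each time point (0–192 h), homogenized, plated on TSA 35°C 24 h. Log10 CFU/g reduction read from time-kill curves; detection limit 2.0 log10 CFU/g.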

Staphylococcus aureus [20] = experiment: Cmax in methicillin-resistant Staphylococcus aureus WB2 at 6 mg/kg administered daily for 4 days pretreated with 1 g vancomycin administered every 12 hrs for 4 days in in vitro pharmacokinetic-pharmacodynamic model with simulated endocardial vegetations; format: ADME, organism-based; parameters: dose 6 mg/kg; details: in vivo, 96 h; how it was run: as §1
Staphylococcus aureus [21] = experiment: Cmax in methicillin-resistant Staphylococcus aureus 36132 at 6 mg/kg administered daily for 4 days pretreated with 1 g vancomycin administered every 12 hrs for 4 days in in vitro pharmacokinetic-pharmacodynamic model with simulated endocardial vegetations; format: ADME, organism-based; parameters: dose 6 mg/kg; details: in vivo, 96 h; how it was run: as §1
Staphylococcus aureus [22] = experiment: Antimicrobial activity against methicillin-susceptible Staphylococcus aureus 616 at 6 mg/kg administered daily for 8 days in in vitro pharmacokinetic-pharmacodynamic model with simulated endocardial vegetations; format: functional; how it was run: as §2
Staphylococcus aureus [23] = experiment: AUC(0-24 hrs)/MIC(broth) in methicillin-susceptible Staphylococcus aureus 616 at 1 g administered every 12 hrs for 4 days in in vitro pharmacokinetic-pharmacodynamic model with simulated endocardial vegetations; format: functional
How it was run: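 S. aureus simulated endocardial vegetations (fibrin/platelet clots, ~10^9 CFU/g) suspended in a 250-ml one-compartment model at 37°C, medium pumped to mimic half-life; vancomycin bolus every 12 h (target Cmax 30, Cmin 10 mg/liter) for 4 days. Duplicate runs. Drug levels by fluorescence polarization immunoassay; AUC0-24 by trapezoidal method, divided by broth microdilution MIC (CLSI).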

Staphylococcus aureus [24] = experiment: Antimicrobial activity against methicillin-susceptible Staphylococcus aureus 616 at 6 mg/kg administered daily for 4 days in in vitro pharmacokinetic-pharmacodynamic model with simulated endocardial vegetations; format: functional
How it was run: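 SEVs (clot of cryoprecipitate, platelets and organism) were suspended in a 250-ml, 37°C model with bolus dosing and pump clearance simulating half-lives. Daptomycin was given every 24 h (Cmax 98.6, Cmin 6.2 mg/liter) after 4 days of vancomycin 1 g q12h or no treatment. SEVs were sampled to 192 h, homogenized and plated (35°C, 24 h) for CFU/g; T99.9 was derived. Runs were done in duplicate.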

Staphylococcus aureus [25] = experiment: Cmax in methicillin-susceptible Staphylococcus aureus 616 at 10 mg/kg administered daily for 4 days pretreated with 1 g vancomycin administered every 12 hrs for 4 days in in vitro pharmacokinetic-pharmacodynamic model with simulated endocardial vegetations; format: ADME, organism-based; parameters: dose 10 mg/kg; details: in vivo, 96 h; how it was run: as §1
Staphylococcus aureus [26] = experiment: Antimicrobial activity against methicillin-susceptible Staphylococcus aureus 616; format: functional
How it was run: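 MIC by broth microdilution in SMHB or by Etest, following CLSI guidelines. MBC defined as 99.9% killing of the starting inoculum, from 5 μl of the MIC well and all other growth-inhibited wells plated onto agar.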

Staphylococcus aureus [27] = experiment: microbe, parasite or virus in culture; details: 675
Staphylococcus aureus [28] = experiment: Half life in methicillin-resistant Staphylococcus aureus WB2 at 6 mg/kg administered daily for 4 days pretreated with 1 g vancomycin administered every 12 hrs for 4 days in in vitro pharmacokinetic-pharmacodynamic model with simulated endocardial vegetations; format: ADME, organism-based; parameters: dose 6 mg/kg; details: in vivo, 96 h; how it was run: as §1
Staphylococcus aureus [29] = experiment: microbe, parasite or virus in culture; details: 36132
Staphylococcus aureus [30] = experiment: Cmax in methicillin-susceptible Staphylococcus aureus 616 at 6 mg/kg administered daily for 4 days pretreated with 1 g vancomycin administered every 12 hrs for 4 days in in vitro pharmacokinetic-pharmacodynamic model with simulated endocardial vegetations; format: ADME, organism-based; parameters: dose 6 mg/kg; details: in vivo, 96 h; how it was run: as §1
Staphylococcus aureus [31] = experiment: Cmax in methicillin-resistant Staphylococcus aureus WB1 at 6 mg/kg administered daily for 4 days pretreated with 1 g vancomycin administered every 12 hrs for 4 days in in vitro pharmacokinetic-pharmacodynamic model with simulated endocardial vegetations; format: ADME, organism-based; parameters: dose 6 mg/kg; details: in vivo, 96 h; how it was run: as §1
Staphylococcus aureus [32] = experiment: Half life in methicillin-resistant Staphylococcus aureus 675 at 6 mg/kg administered daily for 4 days pretreated with 1 g vancomycin administered every 12 hrs for 4 days in in vitro pharmacokinetic-pharmacodynamic model with simulated endocardial vegetations; format: ADME, organism-based; parameters: dose 6 mg/kg; details: in vivo, 96 h; how it was run: as §1
Staphylococcus aureus [33] = experiment: Antimicrobial activity against methicillin-susceptible Staphylococcus aureus 616 at 6 mg/kg administered daily for 4 days pretreated with 1 g vancomycin administered every 12 hrs for 4 days in in vitro pharmacokinetic-pharmacodynamic model with simulated endocardial vegetations; format: functional; how it was run: as §2

CN[C@H](CC(C)C)C(=O)N[C@H]1C(=O)N[C@@H](CC(N)=O)C(=O)N[C@H]2C(=O)N[C@H]3C(=O)N[C@H](C(=O)N[C@H](C(=O)O)c4cc(O)cc(O)c4-c4cc3ccc4O)[C@H](O)c3ccc(c(Cl)c3)Oc3cc2cc(c3O[C@@H]2O[C@H](CO)[C@@H](O)[C@H](O)[C@H]2O[C@H]2C[C@](C)(N)[C@H](O)[C@H](C)O2)Oc2ccc(cc2Cl)[C@H]1O [VANCOMYCIN]
Cmax (Staphylococcus aureus [1]): 33.4 µg/mL | Cmax (Staphylococcus aureus [2]): 31.4 µg/mL | t1/2 (Staphylococcus aureus [3]): 7.2 h | t1/2 (Staphylococcus aureus [4]): 5.3 h | t1/2 (Staphylococcus aureus [5]): 7.4 h | Cmax (Staphylococcus aureus [6]): 31.7 µg/mL | t1/2 (Staphylococcus aureus [7]): 6.6 h | t1/2 (Staphylococcus aureus [8]): 6.9 h | Cmax (Staphylococcus aureus [9]): 32.9 µg/mL | Cmax (Staphylococcus aureus [10]): 32.8 µg/mL

CCCCCCCCCC(=O)N[C@@H](Cc1c[nH]c2ccccc12)C(=O)N[C@H](CC(N)=O)C(=O)N[C@@H](CC(=O)O)C(=O)N[C@@H]1C(=O)NCC(=O)N[C@@H](CCCN)C(=O)N[C@@H](CC(=O)O)C(=O)N[C@H](C)C(=O)N[C@@H](CC(=O)O)C(=O)NCC(=O)N[C@H](CO)C(=O)N[C@@H]([C@H](C)CC(=O)O)C(=O)N[C@@H](CC(=O)c2ccccc2N)C(=O)O[C@@H]1C
t1/2 (Staphylococcus aureus [11]): 8.8 h | T99.9% (Staphylococcus aureus [12]): 34.9 h | MIC (Staphylococcus aureus [13]): 0.25 µg/mL (≈ 0.154 µM) | t1/2 (Staphylococcus aureus [14]): 7.9 h | MIC (Staphylococcus aureus [15]): 0.25 µg/mL (≈ 0.154 µM) | Cmax (Staphylococcus aureus [16]): 107.2 µg/mL | t1/2 (Staphylococcus aureus [17]): 8.4 h | t1/2 (Staphylococcus aureus [18]): 9.3 h | T99.9% (Staphylococcus aureus [19]): 6.6 h | Cmax (Staphylococcus aureus [20]): 106.1 µg/mL | t1/2 (Staphylococcus aureus [4]): 5.3 h | Cmax (Staphylococcus aureus [21]): 109.3 µg/mL | T99.9% (Staphylococcus aureus [22]): 4.8 h | RatioAUC/MIC (Staphylococcus aureus [23]): 536.4 | T99.9% (Staphylococcus aureus [24]): 10.9 h | Cmax (Staphylococcus aureus [25]): 160.2 µg/mL | MIC (Staphylococcus aureus [26]): 0.125 µg/mL (≈ 0.0771 µM) | MIC (Staphylococcus aureus [27]): 0.25 µg/mL (≈ 0.154 µM) | t1/2 (Staphylococcus aureus [28]): 7.6 h | MIC (Staphylococcus aureus [29]): 0.25 µg/mL (≈ 0.154 µM) | Cmax (Staphylococcus aureus [30]): 106.8 µg/mL | Cmax (Staphylococcus aureus [31]): 98.3 µg/mL | t1/2 (Staphylococcus aureus [32]): 8 h | T99.9% (Staphylococcus aureus [33]): 9.46 h
